Screens deposited in PubChem BioAssay by several laboratories.
A selection: hits, their analogues and other compounds. The true share with any hit is near 2.4%.
GSTO1 inh: inhibitors of recombinant GSTO1, primary screen, counter-screen for RBBP9 inhibitor project, biochemical, fluorescence polarization | Glutathione S-transferase omega-1 (Homo sapiens), P78417 | activity-based probe fluorescence polarization | inhibition, % at 5.96 µM | 1.1% of 300,000 active | AID 1974, 2009;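 active means inhibition above the campaign mean inhibition plus 3 SD, cut at about 35% in these data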
SIAE inh: human SIAE inhibitors, primary screen, biochemical, fluorescence polarization, FP-Rh probe, 1536-well HTS; Sialate O-acetylesterase (Homo sapiens), Q9HAT2; SIAE FP-Rh probe binding; inhibition, % at 9.66 µM; 0.69% of 370,000 active; AID 1053197, 2014;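 active means inhibition above a cutoff: mean of compounds within the control limits plus 3 SD of those, cut at about 17% in these data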
Target sequence (Q9HAT2 whole entry, looked up): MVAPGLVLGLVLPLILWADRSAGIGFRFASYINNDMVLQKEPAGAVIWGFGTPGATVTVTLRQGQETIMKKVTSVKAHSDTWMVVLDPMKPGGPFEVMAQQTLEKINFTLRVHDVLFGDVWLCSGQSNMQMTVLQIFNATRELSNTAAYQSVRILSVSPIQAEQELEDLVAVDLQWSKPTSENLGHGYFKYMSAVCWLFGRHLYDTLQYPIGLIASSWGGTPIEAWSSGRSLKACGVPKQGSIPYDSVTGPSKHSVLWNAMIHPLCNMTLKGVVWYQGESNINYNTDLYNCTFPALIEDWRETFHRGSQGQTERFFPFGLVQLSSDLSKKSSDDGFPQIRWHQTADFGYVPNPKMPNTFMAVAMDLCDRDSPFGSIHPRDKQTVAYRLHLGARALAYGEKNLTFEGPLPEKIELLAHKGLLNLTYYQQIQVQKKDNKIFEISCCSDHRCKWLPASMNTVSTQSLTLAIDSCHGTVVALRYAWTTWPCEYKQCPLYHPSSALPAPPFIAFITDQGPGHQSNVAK
TCR CD3 inh: inhibitors of human TCR-CD3 interaction, primary screen, biochemical, fluorescence, TAMRA-labeled TCR probe; 0.37% of 360,000 active; inhibition, % at 9.4 µM; in the data active means inhibition above about 19%;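 further: recombinant mutant TCR 2C K166C tagged with TAMRA read by polarization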
PAD4 FP inh: human PAD4 inhibitors, primary screen, biochemical, fluorescence polarization, 1536-well format. Protein-arginine deiminase type-4 (Homo sapiens), Q9UM07. recombinant PAD4, RCA probe fluorescence polarization. inhibition, % at 6.36 µM. 0.41% of 330,000 active;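 active means percent inhibition above a cutoff equal to the mean of all tested compounds plus 3 SD, cut at about 15% in these data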
TDP2 absorb: human TDP2 enzyme inhibitors, primary screen, biochemical, epi absorbance, recombinant enzyme; Tyrosyl-DNA phosphodiesterase 2 (Homo sapiens), O95551; T5PNP hydrolysis, p-nitrophenol absorbance 415 nm; inhibition, % at 12.8 µM; 0.34% of 370,000 active;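 active means inhibition above the mean of all tested compounds plus 3 SD, set per campaign, cut at about 25% in these data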
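System: recombinant human TDP2 / Amount: 120 nM TDP2 per well / Also added: 5 mM T5PNP chromogenic substrate / Doses: 12.8 µM single point, 1% DMSO / Incubation: 2 h at 37 °C / Detection: p-Nitrophenol epi absorbance / Evaluation: % inhibition relative to enzyme-containing and enzyme-free wells / Repeats: singlicate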
Apaf1 inhib: inhibitors of human Apaf-1 apoptosome, primary screen, biochemical, DEVD-Rh110 fluorescence, uHTS; Apoptotic protease-activating factor 1 (Homo sapiens), O14727; reconstituted apoptosome caspase-3 activity; 0.71% of 330,000 active; inhibition, % at 20 µM; AID 489030, 2010; active means inhibition of at least 40% at 20 µM
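Material: reconstituted apoptosome with Apaf-1, cytochrome c, caspase-9, procaspase-3, dATP. Technique: Rh110 fluorescence intensity. Buffer or medium: pH 7.5 Hepes buffer with CHAPS, BSA, DTT. Times: 30 min plus 50 min, RT.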
PAD4 FP conf: human PAD4 inhibitors, confirmation, biochemical, fluorescence polarization; shares compounds with PAD4 FP inh; recombinant PAD4, RCA probe fluorescence polarization; inhibition, % at 6.36 µM; 28% of 1,200 active;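 active means mean inhibition across replicates above the hit cutoff set by the earlier primary screen, cut at about 15% in these data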;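 further: inhibitors block active-site labeling by the probe so polarization falls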
Hits are given with their value; - = inactive; . = not tested or not shown.

SMILES | GSTO1 inh | SIAE inh | TCR CD3 inh | PAD4 FP inh | TDP2 absorb | Apaf1 inhib | PAD4 FP conf
Cc1ccc(S(=O)(=O)N2CCCC2=O)c(C)c1N(C)S(C)(=O)=O | - | - | - | 15.7 | - | - | -
COc1cc(OC)cc(C(=O)NNC(=O)c2nn(C)c(=O)c3ccccc23)c1 | . | - | - | - | - | - | .
CCN(CC)C(=O)CSc1nnc(-c2ccccc2)c(-c2ccccc2)n1 | - | - | - | 14.9 | - | - | -
CC(C)c1ccc(N=c2c([N+](=O)[O-])nn(-c3ccc4c(c3)OCCO4)n2O)cc1 | - | - | - | 18 | - | - | -
CCC(=O)Oc1ccc(C(=O)Nc2cccc(C(=O)NC(C)(C)C)c2)cc1 | - | - | - | 115 | - | - | -
O=C1CC(Sc2cccs2)C(=O)N1c1ccccc1 (stereo not drawn) | - | - | - | 24.4 | - | - | -
COc1ccc(C=Nc2cccnc2N)cc1 | - | . | . | 33.5 | . | - | -
Cc1cc2oc(=O)sc2cc1NS(=O)(=O)c1ccccc1 | - | - | - | 20.2 | - | - | -
CCN(CC)CCn1c2c(c(SCC(=O)Nc3nc4ccccc4s3)nc1=O)CCC2 | - | - | - | 17.3 | - | - | -
O=c1[nH]cc(N=Cc2cc([N+](=O)[O-])ccc2O)c(=O)[nH]1 | - | . | . | - | . | - | .
O=C(COc1ccc(S(=O)(=O)N2CCCCC2)cc1Cl)N1CCCC1 | - | - | - | - | - | - | .
O=C(N/N=C/C1=C(N2CCOCC2)C(=C\c2ccccc2)/CC1)Nc1ccccc1 | - | - | - | - | - | - | .
CC(=O)N1CC[n+]2c(-c3ccc(Cl)cc3)csc21 | - | - | - | 22 | - | - | -
CCOC(=O)c1sc2nc(CSc3ccccc3)nc(N3CCC(C(N)=O)CC3)c2c1C | - | - | - | 40 | - | - | -
CCC(C)C1=CC(=Nc2c(C)n(C)n(-c3ccccc3)c2=O)C=C(C(C)CC)C1=O (stereo not drawn) | - | - | - | - | - | - | .
COCC1CCCN(Cc2nc(C(c3ccccc3)c3ccccc3)no2)C1 (stereo not drawn) | - | - | - | - | - | - | .
COc1ccc(C(CNC(=O)c2cccc(NS(=O)(=O)c3ccccc3)c2)N2CCCC2)cc1 (stereo not drawn) | . | - | - | . | - | . | .
CCC(=O)Nc1ccc(Cl)c(NC(=O)c2ccccc2OC)c1 | - | - | - | - | - | - | .
Oc1ccc(N=Nc2ccc3c(c2)OCCO3)c(O)c1 | - | - | - | - | - | - | .
COc1cc(C(=O)OC(C)C(=O)Nc2ccc3c(c2)OCCO3)cc(OC)c1OC (stereo not drawn) | . | - | - | - | - | - | .
OC(c1ccc(-c2ccccc2)cc1)c1ncc(-c2ccc(C(F)(F)F)cc2)[nH]1 (stereo not drawn) | . | - | - | . | - | . | .
C#CCOCCOCCOCCNc1nc(N2CCN(C(=O)Cn3cc(CCCCN)nn3)CC2)nc(N2CCN(C(=O)[C@H](C)n3cc(CCC(=O)O)nn3)CC2)n1 | . | - | - | . | - | . | .
Cc1cc(C(=O)N/N=C/c2cccc([N+](=O)[O-])c2)c2ccccc2n1 | - | - | - | - | - | - | .
CC(=O)c1cccc(NC(=O)CSC(=O)c2ccccc2)c1 | - | - | - | 15.1 | - | - | 18.3
COc1ccc(C(=O)Nc2ccc(S(=O)(=O)Nc3cc(C)nc(C)n3)cc2)c(OC)c1 | - | - | - | 31 | - | - | 21
SMILES | GSTO1 inh | SIAE inh | TCR CD3 inh | PAD4 FP inh | TDP2 absorb | Apaf1 inhib | PAD4 FP conf
C=CCOc1c(Cl)cc(CNc2ccc(C)c(Cl)c2)cc1OC | - | . | . | - | . | - | .
Fc1cccc(-n2cc(-c3ccccc3)c3c(=S)nc[nH]c32)c1 | - | - | - | - | - | - | .
COc1ccc(OC)c(/C(C)=N/Nc2ccc(C(=O)O)cc2)c1 | - | - | - | - | - | - | .
CS(=O)(=O)N1Cc2cc(C(=O)NCC3CC3)nc(-c3cccc(-c4cccnc4)c3)c2[C@H]1CCO | . | - | - | . | - | . | .
CC(=O)NN1C(=O)c2ccc3c4c(ccc(c24)C1=O)C(=O)N(NC(C)=O)C3=O | 37.5 | - | - | 136.1 | - | - | 142.6
COc1ccc(-c2noc(CCC(=O)Nc3cc(OC)ccc3OC)n2)cc1 | - | - | - | - | - | - | .
Cc1ccc(C=Nc2cccnc2N)cc1 | - | . | . | 15.2 | . | - | -
CC(=O)N(c1ccc2oc(=O)sc2c1)S(=O)(=O)c1cccc2cccnc12 | - | - | - | 33.1 | - | - | 21.6
COc1cc(-c2nc(C(=O)NCC3CCCO3)cc3c2[nH]c2ccccc23)cc(OC)c1OC (stereo not drawn) | - | - | - | 33 | - | - | 38
CCC1OC23CCCCC2C(C#N)(C(=N)O3)C1(C#N)C#N (stereo not drawn) | - | - | - | - | - | - | .
Cn1c(=O)c2c(-c3ccccc3)n(-c3cc([N+](=O)[O-])ccc3N)cc2n(C)c1=O | . | - | - | . | - | . | .
Cc1ccc(NS(=O)(=O)c2cc(C(=O)Nc3cccc([N+](=O)[O-])c3)ccc2C)cc1 | - | - | - | - | - | - | .
COc1ccccc1OC(C)C(=O)Nc1ccc2c(c1)OCCO2 (stereo not drawn) | - | - | - | - | - | - | .
O=C1CC(Nc2ccc(N3CCOCC3)cc2)C(=O)N1c1ccccc1 (stereo not drawn) | - | . | . | - | . | - | .
COc1cc(C=O)ccc1OCc1ccncc1 | - | - | - | 27.7 | - | - | -
CCc1ccccc1N(CC)C(=O)c1cn(CC)c(=O)c2cc(OC)c(OC)cc12 | - | - | - | - | - | - | .
O=C(/C=C/NNC(=O)c1ccc(Br)cc1)c1ccccc1 | - | - | - | - | - | - | .
CCCC1OC23CCCCC2C(C#N)(C(=N)O3)C1(C#N)C#N (stereo not drawn) | - | - | - | 16.7 | - | - | -
COc1ccccc1-c1nc(C(=O)NCC2CCCO2)cc2c1[nH]c1ccccc12 (stereo not drawn) | - | . | . | 37 | . | - | 33
N#CCSc1nc2cc(C(=O)N3CCC(C(N)=O)CC3)ccc2c2nc3ccccc3n12 | - | . | . | 22 | . | - | 25
Cc1cc(=O)[nH]c(SCCCOc2ccc(F)cc2)n1 | - | - | - | - | - | - | .
COc1ccc(C)cc1N(C(=O)c1ccccc1F)c1nc2ccccc2s1 | - | - | - | 28.6 | - | - | 29.1
O=C(CS)Nc1ccc2ccccc2c1 | - | - | - | 28 | - | . | -
COc1cc(SC#N)ccc1N=Cc1c(C)[nH]n(-c2ccc(C)cc2C)c1=O | - | - | - | 22 | - | - | 36
CCC(=O)Nc1ccc(C(=O)CN2C(=O)NC3(CCCCCC3)C2=O)cc1 | . | - | - | 29.5 | - | - | -
